OX1R antag-1: OX1R (human) antagonism. OX1R-expressing cells, FRET antagonist read-out. inhibition, % at 6.6 µM. O43613. actives 1.8% (n = 330,000); in the data active means inhibition mostly above about 38%, no sharp cut-off; inactive means mostly below about 40%;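 further: 0% = agonist challenge alone and 100% = reference antagonist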
Target sequence (O43613 whole entry, looked up): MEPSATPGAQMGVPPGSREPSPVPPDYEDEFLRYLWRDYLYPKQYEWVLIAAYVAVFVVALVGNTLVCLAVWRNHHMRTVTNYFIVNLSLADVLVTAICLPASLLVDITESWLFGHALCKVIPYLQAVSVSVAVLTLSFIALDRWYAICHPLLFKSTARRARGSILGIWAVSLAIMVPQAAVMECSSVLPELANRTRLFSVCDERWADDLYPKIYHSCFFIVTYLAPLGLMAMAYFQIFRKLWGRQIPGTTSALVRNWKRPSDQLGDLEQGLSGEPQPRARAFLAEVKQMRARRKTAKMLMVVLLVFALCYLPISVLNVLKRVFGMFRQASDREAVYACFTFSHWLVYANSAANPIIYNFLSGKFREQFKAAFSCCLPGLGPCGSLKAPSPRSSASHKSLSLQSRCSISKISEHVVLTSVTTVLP
TRPML3 agonist: activates the human TRPML3 channel | Q8TDD5 | HEK293 TRPML3-YFP, Fluo-8 calcium fluorescence; 100% = the carbachol control signal | activation, % at 3 µM | actives 0.29% (n = 220,000);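 active means activation above its plate's cutoff, the mean activation of the plate's test wells plus 3 SD, cut at about 12% in these data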;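 further: 0% = DMSO only wells and 100% = carbachol wells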
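Material: TRPML3-YFP stable HEK293 cells | Dosing: One concentration, 3 µM nominal, 0.3% DMSO | Timing: 125 s total fluorescence read per well | Technique: Fluo-8 calcium dye fluorescence, ex 470-495, em 515-575 nm | Measure: Percent activation from peak-to-basal fluorescence ratio, scaled between DMSO and carbachol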
OX1R antag-2: blocks the human orexin 1 receptor | O43613 | CHO/OX1R cells, Fluo-8 calcium fluorescence, orexin A | inhibition, % at 5 µM | actives 0.43% (n = 330,000) | AID 434989;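 active means inhibition above its plate's threshold, mean inhibition of all tested compounds on the plate plus 3 SD, cut at about 37% in these data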;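 further: 0% = orexin A challenge wells and 100% = SB-334867-A antagonist wells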
TRPN1 ag: agonists of zebrafish TRPN1 channel | HEK293 zebrafish TRPN1-YFP, Fluo-8 calcium fluorescence; 100% = response to 87 µM carbachol | AID 1424 | actives 0.18% (n = 220,000) | activation, % at 3 µM;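 active means activation above its plate's cutoff, the mean activation of test wells on that plate plus 3 SD, cut at about 19% in these data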;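 further: 0% = DMSO alone and 100% = 87 µM carbachol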
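Assay system: Zebrafish TRPN1-YFP in HEK293 cells | Incubation: Dye loading 1 h at 37 °C, then 30 min room temperature | Measured by: Kinetic Fluo-8 fluorescence, ex 470-495, em 515-575 nm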
CHO parental Ca: signal in parental CHO cells, OX1R antagonist counter-screen. parental CHO-K1, ATP-induced calcium, Fluo-8 fluorescence. actives 0.63% (n = 330,000). inhibition, % at 5.6 µM;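 active means inhibition above that plate's mean sample inhibition plus 3 SD, cut at about 26% in these data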;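 further: 0% = ATP-challenged DMSO wells and 100% = DMSO wells without ATP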
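Material: parental CHO cells / Compound: single nominal dose of 5.6 µM per compound / Signal: Fluo-8 fluorescence / Replicates: singlicate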
GPR7 antagonist: human neuropeptides B/W receptor 1 antagonism; actives 1.1% (n = 290,000); GPR7-expressing cells, fluorescence antagonist assay; P48145; inhibition, % at 4.4 µM; in the data active means inhibition above about 16%, passing the limit was not always enough;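 further: cells stimulated with the agonist NPW; 0% = agonist with vehicle and 100% = vehicle without agonist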
Numbers without * were called inactive; . = no result shown. Sampled rows, rich in hits. Any-hit rate of the full collection: about 3.2%.

SMILES	OX1R antag-1	TRPML3 agonist	OX1R antag-2	TRPN1 ag	CHO parental Ca	GPR7 antagonist
OCCCc1nc2n(n1)C(c1cccs1)C=C(c1ccc(Br)cc1)N2 (centres undefined)	17.4	0.3	29.9	-1.0	38.7*	9.0
O=C(Nc1ccccc1)OCCNC(=O)c1cccc(Cl)c1	16.6	1.0	-10.8	0.7	-11.9	6.5
C#CCn1c(S(=O)(=O)Cc2ccc(OC)cc2)nc(-c2ccccc2)c1-c1ccccc1	57.6*	-0.3	-7.8	-1.1	-22.8	24.5
CC(Oc1ccccc1Cl)C(=O)Nc1ccc(S(=O)(=O)Nc2nccs2)cc1 (centres undefined)	19.6	.	-5.8	.	-12.4	.
CSc1ncccc1C(=O)OCC(=O)Nc1cccc(S(=O)(=O)N2CCOCC2)c1	11.3	.	-16.1	.	-10.2	.
O=C1CC(Nc2ccc(N3CCOCC3)cc2)C(=O)N1c1ccccc1 (centres undefined)	47.9	0.7	-12.6	0.8	8.1	-10.3
CC1CCN(CCOc2ccccc2-c2ccccc2)CC1	-3.3	0.7	-27.3	0.4	-14.0	20.7
Cc1cccc(NC(=O)c2cc(-c3c(C)cc(C)cc3O)n[nH]2)c1	17.6	.	6.4	.	-2.2	-8.1
O=C(Nc1ccc(N2CCCC2)c(Cl)c1)c1ccc([N+](=O)[O-])cc1	20.1	-0.5	-31.5	-1.7	3.0	0.7
Nc1nc(-c2ccccc2)nc(-c2ccccc2O)n1	52.4*	0.5	7.0	0.4	-8.8	-0.7
Cc1ccnc(NC(=O)c2ccc(S(=O)(=O)N3CCCCCC3)cc2)c1	31.5	.	-20.9	.	-15.8	.
CCN(C(=O)COC(=O)c1cccnc1SC)C1CCCCC1	57.2*	.	30.9	.	-14.1	.
COc1ccccc1CCNC(=O)CSc1nnc2ccc(-c3ccncc3)nn12	39.2*	0.2	-19.9	0.2	-11.9	-1.7
CC(C)OC(=O)NC(C)(C)COC(=O)Nc1cccc(Cl)c1	31.1	-0.3	20.5	3.6	35.1*	-1.9
CCOC(=O)C1(CCc2ccccc2)CCN(C(=O)C2CCOCC2)CC1	14.0	0.6	-16.1	-0.8	-12.6	-16.2
COc1ccc(OC(C)C(=O)Nc2ccc([N+](=O)[O-])cc2)cc1 (centres undefined)	16.2	-1.1	-1.2	1.6	-9.3	20.1
CN(C(=S)Nc1ccc(Oc2ccccc2)cc1)C1CCCCC1	33.8	0.0	-7.5	-0.2	29.3*	-6.5
Cc1c(CC(=O)NCCCO)c(=O)oc2cc3c(cc12)CCC(C)(C)O3	10.9	.	15.6	.	-1.4	4.9
CCOC(=O)C(=CNc1ccc(C#N)cc1)C(=O)OCC	24.1	-0.6	-30.6	-0.9	-20.2	-0.9
O=C(COC(=O)c1ccc(S(=O)(=O)N2CCOCC2)cc1)NCc1cccs1	15.6	0.3	-22.5	-0.8	-2.1	-9.6
CC1=NN(c2ccccc2)C(=O)/C1=C/c1c(O)n(-c2ccc(F)c(Cl)c2)[nH]c1=O	74.2*	0.2	5.0	0.4	-4.0	-11.4
Cc1ccc2nc(NCCc3ccccc3)c3nncn3c2c1	.	.	.	.	.	-11.5
O=C(NNC(=O)c1ccccc1O)c1ccc(Cl)c(S(=O)(=O)N2CCc3ccccc32)c1	62.0*	.	39.7*	.	57.2*	.
NC(=O)c1c(NC(=O)c2cnccn2)sc2c1CCCC2	14.5	0.7	-22.8	0.4	-4.4	-7.5
COc1ccc(S(=O)(=O)N2CC(O)C[C@H]2C(=O)OCC(=O)N2CCCCCC2)cc1 (some centres undefined)	7.9	-1.2	-23.4	1.1	-4.0	-5.9
SMILES	OX1R antag-1	TRPML3 agonist	OX1R antag-2	TRPN1 ag	CHO parental Ca	GPR7 antagonist
CCN(CC)c1ccc2cc(-c3nnc(-c4ccncc4)o3)c(=O)oc2c1	.	27.3*	.	47.1*	.	41.0*
O=C(NC1CC1)c1cc(-c2ccc(Br)cc2)nc2ccccc12	9.7	.	-22.7	.	-9.6	.
Cc1ccc(Sc2ccc(S(=O)(=O)Nc3ccc(C(=O)O)cc3)cc2)cc1C	5.9	.	42.4	.	47.9*	.
Nc1[nH]c(=O)nc(Nc2ccccc2)c1N=O	55.0*	.	-17.3	.	1.6	.
O=C(NC1CCN(Cc2ccccc2)CC1)C1CCN(S(=O)(=O)c2cccc3nsnc23)CC1	71.1*	0.5	-19.6	2.4	-16.5	-3.6
N#Cc1c(-c2ccccc2)nc(-c2ccccc2)[nH]c1=O	20.3	0.5	-13.2	0.7	-15.9	0.9
CCSc1nnc2ccc(-c3ccc(OC)c(OC)c3)nn12	39.2*	.	-5.7	.	-7.7	-26.4
Nc1nc(N)c(N=O)c(OCC2CCCCC2)n1	39.6*	.	-22.0	.	-21.0	-24.3
COc1ccccc1CNS(=O)(=O)c1c(C(=O)N2CCCCC2)c(C)n(C)c1C	1.3	.	-20.4	.	-15.4	-11.1
CSc1ccccc1NC(=O)CN(C)C(=O)COc1cccc2cccnc12	32.1*	.	-4.2	.	-9.8	.
Cc1ccc(NC(=S)NCc2ccc(Cl)cc2)c(OC(F)F)c1	21.8	.	-15.7	.	-12.3	1.1
COc1ccc(CN(C(=O)CSc2nnc(-c3c[nH]c4ccccc34)o2)c2ccc(F)cc2)cc1OC	81.5*	0.5	34.0	2.4	34.8*	5.6
CCCCOc1ccc(N2CC(C(=O)NCc3ccco3)CC2=O)cc1 (centres undefined)	7.1	.	-2.0	.	-3.1	-5.5
COc1ccc(NC(=O)CC2C(=O)N(C)C(=S)N2CCc2ccccc2F)cc1 (centres undefined)	4.2	2.2	-20.9	1.6	-6.2	-10.6
CC1CC(C)CN(CCOc2ccccc2-c2ccccc2)C1 (centres undefined)	7.1	0.4	-2.5	2.0	2.1	24.7*
CC(Oc1ccc(Cl)cc1Cl)c1nc(-c2ccc(NC(=O)c3ccncc3)cc2)no1 (centres undefined)	15.1	1.5	8.2	2.1	43.2*	1.1
COc1ccc(C(=O)NC(=S)NNC(=O)c2ccc(C)cc2)cc1	5.3	.	58.7*	.	49.2*	.
O=C(COC(=O)c1ccc([N+](=O)[O-])o1)NC1CCCC1	32.3	.	-1.0	.	-9.7	.
COC(=O)C(Cc1ccc(OC(=O)c2ccc(C(F)(F)F)cc2)cc1)N1Cc2ccccc2C1=O (centres undefined)	10.7	2.2	36.4	3.9	40.2*	-11.7
C/C(=N\OCc1nc2ccccc2c(=O)n1/N=C/c1cc(C)cc([N+](=O)[O-])c1O)c1ccccc1	47.4*	-0.6	-17.9	0.7	-13.8	8.1
CC1CCN(CCNC(=O)C2CCCN(S(=O)(=O)c3cccc4nonc34)C2)CC1 (centres undefined)	69.9*	-0.3	-19.1	2.1	-0.5	9.0
Cc1cc(/C=N/Nc2nc(N)ncc2[N+](=O)[O-])c(C)n1-c1ccccc1F	44.3*	0.6	-37.1	2.9	-33.9	-3.0
N=c1c(C(=O)NC2CCCC2)cc2c(=O)n3ccccc3nc2n1CC1CCCO1 (centres undefined)	50.1*	.	-0.3	.	-15.2	7.5
COc1ccc2nc(C)cc(SCC(=O)NNC(=O)COc3cccc4ccccc34)c2c1	71.0*	0.1	13.8	0.9	-16.1	-1.6
COC(=O)Cn1cc(/C=C(/C#N)C(=O)N2CCOCC2)c2ccccc21	20.6	1.1	8.4	2.2	7.6	-6.5
Cc1nnc(C)n1/N=C/c1c(O)ccc2ccccc12	9.8	.	-22.2	.	3.4	-11.0
